Data taken from ChEMBL document CHEMBL1138344, “Nuclear magnetic resonance fragment-based identification of novel FKBP12 inhibitors” (J Med Chem, 2007).
pIC50, pKd: −log10 of the molar value.

Tested on: not listed separately
Test: Metabolic stability in human liver microsomes
Format: ADME, Microsome
Method in brief: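 Pooled human liver microsomes with an NADPH-generating system (DETAPAC, NADP+, glucose-6-phosphate, G6P dehydrogenase) in 50 mM potassium phosphate pH 7.4. Started by adding compound from a 5 mM stock (FK506 stock 0.5 mM). Aliquots taken at 0, 10, 25, 40 and 60 min and extracted with dichloromethane/isopropanol 3:1. Half-life determined.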

half-life | Compound
40 min | COC(=O)C1COCCN1C(=O)CSc1ccc(C(C)C)cc1 (configuration not stated)
> 60 min | CC(C)c1ccc(SCC(=O)N2CCOCC2C(=O)O)cc1 (configuration not stated)
40 min | CC(C)c1ccc(SCC(=O)N2CCOCC2C(=O)OCCCc2cccnc2)cc1 (configuration not stated)
40 min | COc1ccc(CCC(=O)N2CCOCC2)cc1
40 min | COC(=O)C1COCCN1C(=O)C(F)(F)Sc1ccc(C(C)C)cc1 (configuration not stated)
40 min | COC(=O)[C@@H]1CCCCN1C(=O)C(=O)c1cc(OC)c(OC)c(OC)c1
40 min | CC(C)c1ccc(SCC(=O)N2CCOCC2)cc1
> 60 min | C=CC[C@@H]1/C=C(\C)C[C@H](C)C[C@H](OC)[C@H]2O[C@@](O)(C(=O)C(=O)N3CCCC[C@H]3C(=O)O[C@H](/C(C)=C/[C@@H]3CC[C@@H](O)[C@H](OC)C3)[C@H](C)[C@@H](O)CC1=O)[C@H](C)C[C@@H]2OC [TACROLIMUS ANHYDROUS]

Target: not listed separately
Test: Inhibition of testosterone 6-hydroxylase
Set-up: species or system Homo sapiens
Method in brief: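 Pooled human liver microsomes with an NADPH-generating system (DETAPAC, NADP+, glucose-6-phosphate, G6P dehydrogenase) in 50 mM potassium phosphate pH 7.4. Compound added, then testosterone substrate; 10 min shaking at 37 °C, stopped with cold ethyl acetate. Read-out is 6-hydroxytestosterone formation. IC50 estimated, or determined in detail for some compounds.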

pIC50 | Compound
6.09 | CC(C)c1ccc(SCC(=O)N2CCOCC2C(=O)OCCCc2cccnc2)cc1 (configuration not stated)
5.65 | C=CC[C@@H]1/C=C(\C)C[C@H](C)C[C@H](OC)[C@H]2O[C@@](O)(C(=O)C(=O)N3CCCC[C@H]3C(=O)O[C@H](/C(C)=C/[C@@H]3CC[C@@H](O)[C@H](OC)C3)[C@H](C)[C@@H](O)CC1=O)[C@H](C)C[C@@H]2OC [TACROLIMUS ANHYDROUS]

Target: Peptidyl-prolyl cis-trans isomerase FKBP1A (Homo sapiens, UniProt P62942)
Sequence (P62942 whole entry): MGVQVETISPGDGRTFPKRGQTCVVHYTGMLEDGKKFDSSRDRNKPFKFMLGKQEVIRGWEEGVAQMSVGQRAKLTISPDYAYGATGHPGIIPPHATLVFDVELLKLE

pKd | Compound
3.64 | Cc1ccc(OCC(=O)N2CCOCC2)cc1C
4.00 | CC(C)c1ccc(OCC(=O)N2CCOCC2)cc1
3.45 | O=C(COc1ccccc1F)N1CCOCC1
3.24 | O=C(COc1ccc(F)cc1)N1CCOCC1
< 2.85 | O=C(CSc1ccc2ccccc2c1)N1CCOCC1
< 2.30 | COc1cc(CNCc2cccs2)ccc1OCC(=O)N1CCOCC1
3.37 | CC(C)c1ccc(SCC(=O)N2CCOCC2C(=O)O)cc1 (configuration not stated)
5.25 | CC(C)c1ccc(SCC(=O)N2CCOCC2C(=O)OCCCc2cccnc2)cc1 (configuration not stated)
2.89 | CC(C)c1ccc(S(=O)(=O)CC(=O)N2CCOCC2C(=O)OCCCc2ccc[n+]([O-])c2)cc1 (configuration not stated)
< 2.40 | CSc1ccccc1NC(=O)Cn1c(-c2cscn2)nc2ccccc21
< 2.82 | Cc1cc(OCC(=O)N2CCOCC2)ccc1NC(=O)OCc1ccccc1
< 2.60 | Cc1ccc(C(C)C)c(OCCNC(=O)c2ccccc2OCC(=O)N2CCOCC2)c1
3.12 | O=C(COc1cccc(Cl)c1)N1CCOCC1
3.64 | Cc1cc(OCC(=O)N2CCOCC2)cc(C)c1Cl
< 2.82 | Cc1cc(C)c(OCC(=O)N2CCOCC2)c(C)c1
3.26 | CC(=O)c1cccc(NS(=O)(=O)N2CCCCC2)c1
3.91 | CCc1ccc(OCC(=O)N2CCOCC2)cc1
3.78 | O=[N+]([O-])c1ccc(NS(=O)(=O)N2CCCCC2)cc1
< 3.00 | Cc1cc(C)c(C)c(OCC(=O)N2CCOCC2)c1
< 2.52 | c1ccc2c(c1)nc(-c1cscn1)n2Cc1ccc(-c2nnn[nH]2)cc1
3.54 | Cc1ccc(NS(=O)(=O)N2CCCCC2)cc1
< 2.82 | CCc1ccccc1OCC(=O)N1CCOCC1

pKd | Compound
< 3.00 | CC(C)NS(=O)(=O)c1ccc(OCC(=O)N2CCOCC2)cc1
3.24 | CCOc1ccc(OCC(=O)N2CCOCC2)cc1
< 3.00 | Cc1ccc(NS(=O)(=O)c2ccc(OCC(=O)N3CCOCC3)cc2)cc1
3.24 | O=C(COc1ccc2c(c1)OCO2)N1CCOCC1
< 2.30 | Cc1ccc(OCC(=O)N2CC(C)OC(C)C2)cc1C (configuration not stated)
< 2.73 | Cc1cc(C)cc(NS(=O)(=O)N2CCCCC2)c1
< 2.60 | CC(C)c1ccccc1OCC(=O)N1CCOCC1
< 2.91 | CCOc1ccc(NS(=O)(=O)N2CCCCC2)cc1
< 2.43 | Cc1ccc(Cl)cc1NS(=O)(=O)N1CCCCC1
< 2.43 | O=S(=O)(Nc1ccc2c(c1)oc1ccccc12)N1CCCCC1
< 2.30 | Nc1cccc(OCC(=O)N2CCOCC2)c1
3.24 | Cc1cc(S(=O)(=O)N2CCCC2)ccc1OCC(=O)N1CCOCC1
3.30 | COC(=O)C1COCCN1C(=O)CS(=O)(=O)c1ccc(C(C)C)cc1 (configuration not stated)
4.82 | Cc1ccc(SCC(=O)N2CCOCC2)cc1
3.24 | Cc1cc(S(=O)(=O)Nc2cccc(C(F)(F)F)c2)ccc1OCC(=O)N1CCOCC1
< 2.43 | COc1cc2c(cc1NS(=O)(=O)N1CCCCC1)oc1ccccc12
3.69 | COc1ccc(CCC(=O)N2CCOCC2)cc1
4.82 | O=C(CSc1ccccc1)N1CCOCC1
3.72 | COC(=O)C1COCCN1C(=O)C(F)(F)Sc1ccc(C(C)C)cc1 (configuration not stated)
3.34 | O=C(O)c1cc(C(F)(F)F)ccc1SCC(=O)N1CCOCC1
5.55 | CC(C)c1ccc(SC(F)(F)C(=O)N2CCOCC2)cc1
< 2.40 | O=C(Cn1c(-c2cscn2)nc2ccccc21)Nc1ccc(Cl)cc1

pKd | Compound
4.01 | Nc1nc(-c2nc3ccccc3[nH]2)cs1
3.45 | COc1ccc(OCC(=O)N2CCOCC2)cc1
3.35 | O=C(COc1cc(Cl)c(Cl)cc1Cl)N1CCOCC1
< 2.82 | O=C(Nc1ccc(OCC(=O)N2CCOCC2)cc1)c1ccccc1F
3.14 | CC1CN(C(=O)CSc2ccccc2)CC(C)O1 (configuration not stated)
< 2.40 | Cc1ccc(SCC(=O)N2CC(C)OC(C)C2)cc1 (configuration not stated)
< 2.99 | O=C(COc1ccccc1)N1CCOCC1
< 3.00 | Cc1cc(Cl)ccc1OCC(=O)N1CCOCC1
4.41 | Cc1nnc(SCC2=NOCC2)n1-c1ccccc1
< 2.85 | Cc1ccc2cccc(SCC(=O)N3CCOCC3)c2n1
< 2.40 | N#Cc1ccccc1Cn1c(-c2cscn2)nc2ccccc21
< 2.40 | Fc1ccc(Cn2c(-c3cscn3)nc3ccccc32)c(Cl)c1
5.52 | COC(=O)[C@@H]1CCCCN1C(=O)C(=O)c1cc(OC)c(OC)c(OC)c1
3.12 | CCCCNS(=O)(=O)c1ccc(OCC(=O)N2CCOCC2)cc1
3.12 | O=C(COc1ccc(S(=O)(=O)NC2CCCC2)cc1)N1CCOCC1
< 2.30 | O=C(Nc1cccc(Cl)c1Cl)c1ccccc1OCC(=O)N1CCOCC1
< 2.52 | Brc1ccccc1Cn1c(-c2cscn2)nc2ccccc21
3.50 | O=S(=O)(Nc1ccc(F)cc1)N1CCCCC1
< 2.85 | O=C(CSc1cccc2cccnc12)N1CCOCC1
< 2.40 | Clc1cccc(Cl)c1Cn1c(-c2cscn2)nc2ccccc21
< 2.52 | FC(F)(F)c1cccc(Cn2c(-c3cscn3)nc3ccccc32)c1
< 2.40 | O=C(Cn1c(-c2cscn2)nc2ccccc21)Nc1ccccc1F

pKd | Compound
< 2.60 | O=C(Nc1ccc(OCC(=O)N2CCOCC2)cc1)c1ccccc1Cl
< 3.00 | Cc1ccc(OCC(=O)N2CCOCC2)c(C)c1
3.81 | O=S(=O)(Nc1cc(Cl)cc(Cl)c1)N1CCCCC1
3.12 | Cc1ccc(-c2ccc(OCC(=O)N3CCOCC3)cc2)cc1
< 2.99 | O=C(COc1ccc(Cl)cc1Cl)N1CCOCC1
3.54 | Cc1ccc(NS(=O)(=O)N2CCCCC2)c(C)c1
3.73 | Cc1cc(OCC(=O)N2CCOCC2)ccc1C(C)C
< 2.30 | CC1CN(C(=O)COc2ccccc2Cl)CC(C)O1 (configuration not stated)
4.82 | O=C(CSc1ccc(Cl)cc1)N1CCOCC1
< 2.43 | O=C(O)c1ccccc1SCC(=O)N1CCOCC1
< 2.30 | O=C(Nc1ccc(OCC(=O)N2CCOCC2)cc1)c1cccnc1
< 2.40 | CC(C)c1ccc(SCC(=O)O)cc1
3.87 | Cc1ccc(NS(=O)(=O)N2CCCCC2)cc1Cl
< 2.30 | Cc1ccc(S(=O)(=O)CC(=O)N2CCOCC2)cc1
< 2.82 | c1ccc2c(c1)nc(-c1cscn1)n2CCCc1nnn[nH]1
3.24 | Cc1cc(OCC(=O)N2CCOCC2)cc(C(C)C)c1Cl
5.64 | CC(C)c1ccc(CCC(=O)N2CCOCC2)cc1
< 2.62 | Cc1cc(N)cc(C)c1OCC(=O)N1CCOCC1
3.52 | O=S(=O)(Nc1ccc(Br)cc1)N1CCCCC1
4.22 | c1ccc2[nH]c(-c3cscn3)nc2c1 [THIABENDAZOLE]

Compound | pKd
Cc1cc(OCC(=O)N2CC(C)OC(C)C2)cc(C)c1Cl (configuration not stated) | < 2.30
